Reference: ChEMBL document CHEMBL1122854, “Novel bis[1,6-dihydro-6,6-dimethyl-1,3,5-triazine-2,4-diamines] as antitrypanosomal agents” (1985)

Columns and labels:
Type in all cases: functional
[1] = test system: Trypanosoma brucei rhodesiense; test: (§1) Antitrypanosomal activity was evaluated against Trypanosoma rhodesiense infections in mice, at dose 106 mg/kg, administered subcutaneously; conditions: route subcutaneous
In short: (§2)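 IUR/HA Swiss mice (six weeks old, 30-32 g) infected i.p. with Wellcome CT strain T. rhodesiense. A single subcutaneous dose in peanut oil was given about 2 h after inoculation, with five mice per dose level. Positive control was stilbamidine or 2-hydroxystilbamidine isethionate at 40 mg/kg. Deaths before day 4 were scored toxic, and 30-day survivors cured.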

[2] = test system: Trypanosoma brucei rhodesiense; test: Antitrypanosomal activity against Trypanosoma rhodesiense infections in mice, 3.3 mg/kg administered subcutaneously; conditions: route subcutaneous
In short: (§3)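 Six-week-old IUR/HA Swiss mice (30-32 g), 5 per dose, infected ip with 0.5 mL of a 1:50 000 dilution of heparinized heart blood from donor mice infected 3 days before (Wellcome CT strain). Single sc dose in peanut oil about 2 h post-inoculation. Deaths before day 4 counted toxic. ΔMST versus untreated controls; survivors at 30 days counted cured.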

[3] = test system: Trypanosoma brucei rhodesiense; test: Antitrypanosomal activity against Trypanosoma rhodesiense infections in mice, 424 mg/kg administered subcutaneously; conditions: route subcutaneous; in short: as §2
[4] = test system: Trypanosoma brucei rhodesiense; test: Anti-trypanosomal activity against Trypanosoma rhodesiense infections in mice, 26 mg/kg administered subcutaneously; conditions: route subcutaneous; in short: as §3
[5] = test system: Trypanosoma brucei rhodesiense; test: Antitrypanosomal activity against Trypanosoma rhodesiense infections in mice, 6.6 mg/kg administered subcutaneously; conditions: route subcutaneous; in short: as §3
[6] = test system: Trypanosoma brucei rhodesiense; test: Antitrypanosomal activity was evaluated against Trypanosoma rhodesiense infections in mice, at dose 1.6 mg/kg, administered subcutaneously; conditions: route subcutaneous; in short: as §3
[7] = test system: Mus musculus; test: (§4) Antitrypanosomal activity was evaluated against Trypanosoma rhodesiense infections in mice, at dose 26 mg/kg, administered subcutaneously; conditions: route subcutaneous; in short: as §2
[8] = test system: Mus musculus; test: Antitrypanosomal activity was evaluated against Trypanosoma rhodesiense infections in mice, at dose 106 mg/kg, administered orally;Toxic
In short: (§5)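 Oral dosing of IUR/HA Swiss mice (six weeks old, 30-32 g) infected i.p. with Wellcome CT strain T. rhodesiense, with five mice per dose level. Survival was followed for 30 days. Deaths before day 4 were counted as toxic and 30-day survivors as cured. ΔMST is the difference in mean survival time between treated and control mice.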

[9] = test system: Mus musculus; test: Antitrypanosomal activity was evaluated against Trypanosoma rhodesiense infections in mice, at dose 106 mg/kg, administered orally; conditions: route oral
[10] = test system: Mus musculus; test: Antitrypanosomal activity was evaluated against Trypanosoma rhodesiense infections in mice, at dose 26 mg/kg, administered orally; conditions: route oral
[11] = test system: Mus musculus; test: (§6) Antitrypanosomal activity was evaluated against Trypanosoma rhodesiense infections in mice, at dose 424 mg/kg, administered orally; conditions: route oral; in short: as §5
[12] = test system: Mus musculus; test: Antitrypanosomal activity was evaluated against Trypanosoma rhodesiense infections in mice, at dose 13 mg/kg, administered subcutaneously;Cures; conditions: route subcutaneous; in short: as §2
[13] = test system: Mus musculus; test: Antitrypanosomal activity was evaluated against Trypanosoma rhodesiense infections in mice, at dose 212 mg/kg, administered subcutaneously;Cures; conditions: route subcutaneous; in short: as §2
[14] = test system: Mus musculus; test: (§7) Antitrypanosomal activity was evaluated against Trypanosoma rhodesiense infections in mice, at dose 212 mg/kg, administered subcutaneously; conditions: route subcutaneous; in short: as §3
[15] = test system: Mus musculus; test: Antitrypanosomal activity was evaluated against Trypanosoma rhodesiense infections in mice, at dose 26 mg/kg, administered subcutaneously;Cures; conditions: route subcutaneous; in short: as §2
[16] = test system: Mus musculus; test: Antitrypanosomal activity was evaluated against Trypanosoma rhodesiense infections in mice, at dose 53 mg/kg, administered subcutaneously;Cures; conditions: route subcutaneous; in short: as §2
[17] = test system: Trypanosoma brucei rhodesiense; test: Antitrypanosomal activity was evaluated against Trypanosoma rhodesiense infections in mice, at dose 424 mg/kg, administered subcutaneously; conditions: route subcutaneous; in short: as §3
[18] = test system: Mus musculus; test: Antitrypanosomal activity was evaluated against Trypanosoma rhodesiense infections in mice, at dose 106 mg/kg, administered subcutaneously; Cures; conditions: route subcutaneous; in short: as §2
[19] = test system: Mus musculus; test: Antitrypanosomal activity was evaluated against Trypanosoma rhodesiense infections in mice, at dose 424 mg/kg, administered subcutaneously;Toxic; conditions: route subcutaneous; in short: as §2
[20] = test system: Mus musculus; test: (§8) Antitrypanosomal activity was evaluated against Trypanosoma rhodesiense infections in mice, at dose 6.6 mg/kg, administered subcutaneously; conditions: route subcutaneous; in short: as §3
[21] = test system: Trypanosoma brucei rhodesiense; test: (§9) Antitrypanosomal activity was evaluated against Trypanosoma rhodesiense infections in mice, at dose 53 mg/kg, administered subcutaneously; conditions: route subcutaneous; in short: as §3
[22] = test system: Mus musculus; test: as §1; conditions: route subcutaneous; in short: as §2
[23] = test system: Mus musculus; test: Antitrypanosomal activity was evaluated against Trypanosoma rhodesiense infections in mice, at dose 6.6 mg/kg, administered subcutaneously;Cures; conditions: route subcutaneous; in short: as §2
[24] = test system: Mus musculus; test: Antitrypanosomal activity was evaluated against Trypanosoma rhodesiense infections in mice, at dose 13 mg/kg, administered subcutaneously; conditions: route subcutaneous; in short: as §2
[25] = test system: Mus musculus; test: Antitrypanosomal activity was evaluated against Trypanosoma rhodesiense infections in mice, at dose 3.3 mg/kg, administered subcutaneously; Cures; conditions: route subcutaneous; in short: as §2
[26] = test system: Mus musculus; test: as §9; conditions: route subcutaneous; in short: as §2
[27] = test system: Mus musculus; test: Antitrypanosomal activity was evaluated against Trypanosoma rhodesiense infections in mice, at dose 1.6 mg/kg, administered subcutaneously; Cures; conditions: route subcutaneous; in short: as §2
[28] = test system: Mus musculus; test: as §7; conditions: route subcutaneous; in short: as §2; remark: listed apart in the source
[29] = test system: Trypanosoma brucei rhodesiense; test: as §4; conditions: route subcutaneous; in short: as §2
[30] = test system: Mus musculus; test: Antitrypanosomal activity was evaluated against Trypanosoma rhodesiense infections in mice, at dose 6.6 mg/kg administered subcutaneously; Cures; conditions: route subcutaneous; in short: as §2
[31] = test system: Mus musculus; test: Antitrypanosomal activity was evaluated against Trypanosoma rhodesiense infections in mice, at dose 1.6 mg/kg, administered subcutaneously;Cures; conditions: route subcutaneous; in short: as §2
[32] = test system: Mus musculus; test: Antitrypanosomal activity was evaluated against Trypanosoma rhodesiense infections in mice, at dose 106 mg/kg, administered subcutaneously;Cures; conditions: route subcutaneous; in short: as §2
[33] = test system: Mus musculus; test: Antitrypanosomal activity was evaluated against Trypanosoma rhodesiense infections in mice, at dose 53 mg/kg, administered subcutaneously; Cures; conditions: route subcutaneous; in short: as §2
[34] = test system: Mus musculus; test: Antitrypanosomal activity was evaluated against Trypanosoma rhodesiense infections in mice, at dose 13 mg/kg, administered subcutaneously;Toxic; conditions: route subcutaneous; in short: as §2
[35] = test system: Mus musculus; test: Antitrypanosomal activity was evaluated against Trypanosoma rhodesiense infections in mice, at dose 212 mg/kg, administered orally; conditions: route oral
[36] = test system: Mus musculus; test: Antitrypanosomal activity was evaluated against Trypanosoma rhodesiense infections in mice, at dose 3.3 mg/kg, administered subcutaneously; conditions: route subcutaneous; in short: as §3
[37] = test system: Mus musculus; test: Antitrypanosomal activity was evaluated against Trypanosoma rhodesiense infections in mice, at dose 6.6 mg/kg, administered subcutaneously;Toxic; conditions: route subcutaneous; in short: as §2
[38] = test system: Mus musculus; test: as §6; conditions: route oral; remark: listed apart in the source
[39] = test system: Mus musculus; test: Antitrypanosomal activity was evaluated against Trypanosoma rhodesiense infections in mice, at dose 53 mg/kg, administered orally; conditions: route oral
[40] = test system: Mus musculus; test: Antitrypanosomal activity was evaluated against Trypanosoma rhodesiense infections in mice, at dose 26 mg/kg, administered orally;Toxic; conditions: in the assay text read “administered subcutaneously” for “administered orally”
[41] = test system: Mus musculus; test: Antitrypanosomal activity was evaluated against Trypanosoma rhodesiense infections in mice, at dose 424 mg/kg, administered subcutaneously;Cures; conditions: route subcutaneous; in short: as §2
[42] = test system: Mus musculus; test: Antitrypanosomal activity was evaluated against Trypanosoma rhodesiense infections in mice, at dose 13 mg/kg, administered subcutaneously; Cures; conditions: route subcutaneous; in short: as §2
[43] = test system: Mus musculus; test: as §8; conditions: route subcutaneous; in short: as §2; remark: listed apart in the source
[44] = test system: Mus musculus; test: Antitrypanosomal activity was evaluated against Trypanosoma rhodesiense infections in mice, at dose 26 mg/kg, administered subcutaneously; Cures; conditions: route subcutaneous; in short: as §2

**Q.** For `Cc1ccc(N2C(N)=NC(N)=NC2(C)C)cc1N1C(N)=NC(N)=NC1(C)C.Cl.Cl`, which Toxic [1] is on record?
**A.** 5

**Q.** What about the “Delta MST” value [2] of the same compound?
**A.** 0.2 days

**Q.** And the Toxic [3]?
**A.** 5

**Q.** What about the “Delta MST” value [4] of the same compound?
**A.** -0.1 days

**Q.** And the “Delta MST” value [5]?
**A.** 0 days

**Q.** What about the “Delta MST” value [6] of the same compound?
**A.** 0.2 days

**Q.** What about the Toxic [7] of the same compound?
**A.** 2

**Q.** Which Toxic [8] does the source give for `CC1(C)N=C(N)N=C(N)N1c1ccc(Oc2ccc(Oc3ccc(N4C(N)=NC(N)=NC4(C)C)cc3)cc2)cc1.Cl.Cl` here?
**A.** 4

**Q.** And the “Delta MST” value [9]?
**A.** 1.9 days

**Q.** And the “Delta MST” value [10]?
**A.** 0.5 days

**Q.** What about the Toxic [11] of the same compound?
**A.** 5

**Q.** `CC1(C)N=C(N)N=C(N)N1c1ccc(CCc2ccc(N3C(N)=NC(N)=NC3(C)C)cc2)cc1.Cl.Cl` was tested. Which Cures [12] did it give?
**A.** 4

**Q.** And the “Delta MST” value [2]?
**A.** 3.2 days

**Q.** And the Cures [13]?
**A.** 3

**Q.** And the “Delta MST” value [14]?
**A.** 3.8 days

**Q.** What about the Cures [15] of the same compound?
**A.** 4

**Q.** What about the Cures [16] of the same compound?
**A.** 4

**Q.** What about the “Delta MST” value [4] of the same compound?
**A.** 7.7 days

**Q.** What about the “Delta MST” value [17] of the same compound?
**A.** 0.2 days

**Q.** And the Cures [18]?
**A.** 5

**Q.** And the Toxic [19]?
**A.** 3

**Q.** And the “Delta MST” value [20]?
**A.** 3.4 days

**Q.** What about the “Delta MST” value [21] of the same compound?
**A.** 7.8 days

**Q.** With `CC1(C)N=C(N)N=C(N)N1c1ccc(Oc2ccc(N3C(N)=NC(N)=NC3(C)C)cc2)cc1.Cl.Cl` as the compound, how does the Cures [12] read?
**A.** 2

**Q.** What about the Toxic [22] of the same compound?
**A.** 5

**Q.** And the “Delta MST” value [2]?
**A.** 4.2 days

**Q.** What about the Toxic [3] of the same compound?
**A.** 5

**Q.** And the “Delta MST” value [4]?
**A.** 5 days

**Q.** What about the “Delta MST” value [5] of the same compound?
**A.** 5.3 days

**Q.** What about the Cures [23] of the same compound?
**A.** 1

**Q.** What does the source list for `CC1(C)N=C(N)N=C(N)N1c1ccc(-c2ccc(N3C(N)=NC(N)=NC3(C)C)cc2)cc1.Cl.Cl`?
**A.** Toxic [24]: 5; Toxic [1]: 5; Delta MST [2]: 9.2 days; Cures [25]: 1; Delta MST [5]: 7.8 days; Toxic [26]: 5; Cures [27]: 1; Toxic [28]: 5; Delta MST [6]: 3.7 days; Toxic [29]: 5; Cures [30]: 4

**Q.** `CC1(C)N=C(N)N=C(N)N1c1ccc(/C=C/c2ccc(N3C(N)=NC(N)=NC3(C)C)cc2)cc1.Cl.Cl` was tested. Which Cures [12] did it give?
**A.** 5

**Q.** What about the Cures [13] of the same compound?
**A.** 4

**Q.** And the Cures [15]?
**A.** 3

**Q.** And the Cures [31]?
**A.** 1

**Q.** What about the Cures [32] of the same compound?
**A.** 3

**Q.** What about the Cures [23] of the same compound?
**A.** 3

**Q.** What about the Cures [33] of the same compound?
**A.** 5

**Q.** Which Toxic [34] does the source give for `CC1(C)N=C(N)N=C(N)N1c1ccc(CCc2cccc(N3C(N)=NC(N)=NC3(C)C)c2)cc1.Cl.Cl` here?
**A.** 1

**Q.** And the “Delta MST” value [35]?
**A.** 1.8 days

**Q.** And the “Delta MST” value [36]?
**A.** 1 days

**Q.** What about the “Delta MST” value [9] of the same compound?
**A.** 0.4 days

**Q.** And the Toxic [37]?
**A.** 1

**Q.** And the “Delta MST” value [38]?
**A.** 3.7 days

**Q.** What about the “Delta MST” value [39] of the same compound?
**A.** 0.2 days

**Q.** And the Toxic [40]?
**A.** 5

**Q.** And the “Delta MST” value [20]?
**A.** 1.7 days

**Q.** What about the “Delta MST” value [10] of the same compound?
**A.** 0 days

**Q.** And the Cures [41]?
**A.** 1

**Q.** And the Cures [23]?
**A.** 1

**Q.** What does the source list for `CC1(C)N=C(N)N=C(N)N1c1ccc(OCOc2ccc(N3C(N)=NC(N)=NC3(C)C)cc2)cc1.Cl.Cl`?
**A.** Toxic [1]: 5; Delta MST [2]: 1.2 days; Cures [42]: 3; Cures [43]: 1; Toxic [3]: 5; Delta MST [4]: 1.8 days; Delta MST [5]: 2.3 days; Toxic [26]: 2; Cures [44]: 3; Delta MST [6]: 1 days; Delta MST [21]: 9 days; Cures [33]: 1
